Assay: Toxicity liver stage against HepG2, at 10uM
Type: cell-based
Set-up: test concentration 10 uM, cell line HepG2-A16-CD81EGFP
Conditions: human, HepG2-A16-CD81EGFP cells; read-out: INHIBITION
Method in brief: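 Uninfected HepG2-A16-CD81EGFP cells, 3 × 10^3 per well, 1536-well, plated on prespotted compound at 10 μM final, parasite-free screening media added to match infected plates; puromycin 10 μM positive, DMSO 0.5% negative; run in parallel with 48 h PbLuc assay at 37 °C, 5% CO2; viability by CellTiter-Glo luminescence, normalized to controls.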

SMILES	cytotoxicity at 10 µM
Cc1ccc(S(=O)(=O)NCCc2nnc[nH]2)c2cccnc12	-5.93%
c1cc(-c2nc3c(c(NCCc4c[nH]cn4)n2)CCNCC3)ccn1	-146%
CC(C)(C)C(=O)NS(=O)(=O)c1ccc(C#N)c(C(F)(F)F)c1	1.38%
Cc1cnc(C)c(N2CC[C@H](N3CCOCC3)[C@H](CCCO)C2)n1	6.12%
Cc1cc(-c2ccc(=O)n(C3CCN(S(C)(=O)=O)CC3)n2)c(C)o1	3.62%
CC(=O)c1ccc(OCC(=O)NS(=O)(=O)c2ccc(Cl)s2)cc1	1.77%
CC(C)c1cc(COCCCC(=O)O)no1	11.1%
CC(C)CN1CCC(NC(=O)c2ccc(F)cc2I)CC1	-33.9%
O=C(Nc1ccc(F)cc1)C1CCc2ccccc2N1 (stereo not given)	2.4%
O=C(NCc1cnc2n1CCN(Cc1cccs1)C2)c1ccno1	-110%
OCCN(Cc1nc(-c2ccc3c(c2)OCO3)no1)Cc1cccs1	-0.191%
CC(C)NC(=O)C1CN(C(=O)N2CCCC2)CC12CCOCC2 (stereo not given)	1.08%
Cc1c(C(=O)N(C)c2ccccc2)cccc1N(C)S(C)(=O)=O	6.36%
CCn1c(N)nc2cc(C(=O)N3CCCN(C)CC3)cnc21	-2.43%
O=C1[C@H]2CN(Cc3cccs3)C[C@H]2CN1c1cncnc1	-13.8%
Cc1ccc(F)cc1S(=O)(=O)N(C)CC(N)=O	-12.6%
COc1cccc(CN(C(=O)NC2CC2)C2CCC(O)CC2)c1 (stereo not given)	6.8%
c1ccc2ncc(CC3CNCCOC3)cc2c1 (stereo not given)	-3.93%
CCS(=O)(=O)N1CCC(c2nc(C)c(C)c(N3CCCC3)n2)CC1	1.27%
Cc1ccc(-c2nc(CN3CCCC3Cn3cc(C)cn3)no2)cc1 (stereo not given)	4.07%
Cc1cnc(CNC(=O)CC2CCc3ccccc32)cn1 (stereo not given)	-0.862%
Cn1cc(CNC(=O)Nc2ccc(S(=O)(=O)C(F)F)cc2)cn1	-5.09%
CCN(C(=O)CN1CCn2c(C)nnc2C1)C1=CCCCC1	13.4%
O=C(C[C@@H]1COC[C@H]2CN(Cc3ccncc3)C[C@@H]12)N1CCOCC1	6.59%
COc1ccc(OC2CCN(C(=O)CCc3nc(Cl)n[nH]3)CC2)cc1	4.47%
COc1cccc(-n2cc(-c3ccnc(NC(CO)C(C)C)n3)cn2)c1 (stereo not given)	2.74%
CN(Cc1ccc(C#N)cc1)CC1CCS(=O)(=O)C1 (stereo not given)	-5.78%
Cc1nc(CN2CCN(C(=O)NC(C)Cn3ccnc3)CC2)cs1 (stereo not given)	-5.28%

SMILES	cytotoxicity at 10 µM
c1ccc2c(c1)OCCCC2NCc1nnc2n1CCCCC2 (stereo not given)	-0.044%
N#Cc1cccc(CNC(=O)NC2CCN(CC(F)F)CC2)c1	4.16%
Cc1cc(C(F)(F)F)nn1CC(C)C(=O)Nc1ccncc1 (stereo not given)	-2.13%
Cc1cccc(C(C)(C)NC(=O)CCS(C)(=O)=O)c1	2.41%
CCN1CCN(c2ccc(F)cc2C(C)NCc2ccccn2)CC1 (stereo not given)	7.96%
CCS(=O)(=O)N1CCC2(CC1)CN(c1ccsc1)C(=O)CO2	-73.7%
Cn1ncc2c(N3CCN(CCC(N)=O)CC3)nc(C3CCCC3)nc21	-2.45%
Cn1c(C2CC2)nc2c1CCN(CCOc1ccc(C#N)cc1)C2	-9.39%
COc1ccc2nnc(CCCC(=O)NCCc3ccncc3)n2n1	-10%
O=C1CCC2(CCCN(C(=O)Cc3cccs3)C2)N1 (stereo not given)	3.76%
Cn1cnnc1CC1CCN(Cc2nn(C)c3cccc(Cl)c23)CC1	-1.62%
Cc1ncc(C(=O)N2CCCCC2c2nc3cc(F)ccc3[nH]2)c(O)n1 (stereo not given)	-0.305%
CN(C)C1CCN(c2cc(-c3ccccc3)nc3ccnn23)C1 (stereo not given)	-53.5%
CS(=O)(=O)NCc1ccc(NC(=O)CC2=CCCCC2)cc1	-2.48%
CC(C)CN1C(=O)CO[C@@H]2CN(C(=O)N(C)C)C[C@H]21	0.657%
COc1cccc(CC(=O)N2CCC(NCc3c[nH]nc3C)CC2)c1	-8.98%
CN(Cc1ccsc1)C(=O)c1nc(N2CCCCC2)ncc1Cl	-27.4%
Cc1ccnc(OC[C@]23COC[C@H]2CN(C(=O)Cc2ccsc2)C3)n1	-0.376%
Cc1oc(C)c(C(=O)N2CCCN(Cc3cscn3)CC2)c1C	6.88%
Cc1n[nH]c(C)c1NC(=O)c1cccc(OCC(F)(F)F)n1	-6.83%
CN(C)CCN(Cc1cccc(C(F)(F)F)c1)C(=O)c1cc[nH]n1	1.39%
COCC(=O)N1CCC([C@@H]2C[C@H](C(F)(F)F)n3nc(C)cc3N2)CC1	-33.6%
COc1cccc(CN(C)C(=O)CN2CC(n3nc(C)cc3C)C2)c1	-1.38%
O=C(Cc1cccnc1)N1CCCC2(CCN(C3CCOCC3)C2)C1 (stereo not given)	-1.45%
NCC1CCC(c2c(C(=O)NCCO)sc3ccccc23)CC1 (stereo not given)	-11%
CC1c2ncc(COc3cccnc3)n2CCN1Cc1cnn(C)c1 (stereo not given)	-112%
C[C@@H]1CN(Cc2cc3ccccc3n2C)CC[C@]1(C)O	8.35%

— ChEMBL document CHEMBL4513216, “Probing the Open Global Health Chemical Diversity Library for Multistage-Active Starting Points for Next-Generation Antimalarials” (ACS Infect Dis, 2020)
